Measured values reported in PubChem BioAssay AID2170 (The Scripps Research Institute Molecular Screening Center, 2009).
Screen size: about 2,400 compounds; about 660 (28%) were called active.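 How the source made its calls: active means mean inhibition over replicate wells above the hit cutoff set for the earlier primary screen (cut at about 29% in these data); inactive means the rest.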 Not all results are given here.

Each compound was assayed on M18 aspartyl aminopeptidase (Plasmodium falciparum 3D7) (assay: inhibition of P. falciparum M18 aminopeptidase – biochemical, QFRET, recombinant enzyme, triplicate, confirmation (AID 2170;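 further: 0% = median of test compound wells and 100% = 2 mM ZnCl2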)). Details: recombinant PfM18AAP, H-Glu-NHMec fluorogenic cleavage; at 7.35 µM; active compounds read high.
In short: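 Test system: recombinant P. falciparum M18 aspartyl aminopeptidase; incubation: Enzyme–compound pre-incubation 30 min, substrate reaction 90 min, both 25 °C; detection: fluorescence, excitation 340 nm, emission 450 nm, read at 0 and 90 min; evaluation: percent inhibition from 0–90 min fluorescence gain, scaled between controls; benchmarks: ZnCl2 inhibitor control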

inhibition, inactive:
COc1ccccc1-c1nnc(SCC(=O)Nc2cc(C)on2)o1 -49.2%
Cn1sc(=O)c2cc(S(=O)(=O)NC3CC3)ccc21 -11.8%
Cc1nc2ccc(S(=O)(=O)NCC(=O)O)cc2s1 12.5%
Cc1onc(-c2ccccc2)c1C(=O)NNC(=S)NC(=O)c1ccc(F)cc1 -38.8%
Cc1cc2c(C)nc(N/N=C/c3ccccc3)nc2o1 -42.8%
Cc1cccc(NC(=O)c2sc3nc(N4CCOCC4)c4c(c3c2N)CCCC4)c1 3.82%
CCN(CC)c1ccc(/C=N/Nc2nc(C)cc(C)n2)c(O)c1 16.4%
CN(C)c1ccc(C(CC(=O)O)C(=O)O)cc1 (stereo not given) -38.2%
O=C(CSC(=S)N1CCOCC1)c1cc(Br)cc(Br)c1O -45.7%
CCN(CC)c1ccc2oc(=O)c(C)nc2c1 27.1%
Cc1ccsc1/C=N/Nc1ccc(Cl)nn1 -14.8%
COc1ccc(OCc2n[nH]c(=S)n2N)cc1 20.3%
Oc1c(C(c2ccco2)N2CCC3(CC2)OCCO3)sc2ncnn12 (stereo not given) -4.87%
S=c1[nH]nc2c3c4c(sc3ncn12)CCCC4 -11.8%
Cc1ccc(C)c(NC(=O)NNC(=O)c2ccc3ccccc3c2O)c1 4.3%
Cc1cc(/C=N/Nc2ccc([N+](=O)[O-])cn2)c(C)n1-c1cccc(C(=O)O)c1 -23.4%
c1ccc2sc(NN=C3CCCC3)nc2c1 -44.4%
CC(C)(C)c1nnc(N/N=C/c2ccc(O)cc2)n(N)c1=O -22.7%
Cc1cc([N+](=O)[O-])c(-c2ccc(/C=N/n3cnnc3)o2)cc1Cl 10.6%
CNC(=O)c1c(NC(NC(=O)c2ccco2)C(=O)c2ccc(Cl)cc2)sc2c1CCCC2 (stereo not given) -18.7%
Oc1ccc(N2CCN(C(=S)NCc3ccccc3)CC2)cc1 -12.9%
Cn1c(=O)[nH]c(=O)c2c1[nH]c(=S)n2Cc1ccccc1 6.35%
Cc1cc2nc3c(=O)n(Cc4ccccc4)c(=O)[nH]c3nc2cc1N 7.01%
CSc1n[nH]c(=S)n1N -12.7%
COc1cc(/C=N/Nc2nn3cnnc3c3ccccc23)cc(OC)c1OC -33.8%
CCn1ccnc1CNC(=O)CC1C(=O)NCCN1Cc1ccc(F)cc1Cl (stereo not given) -24.5%
CC(OC(=O)c1ccc2noc(-c3ccccc3)c2c1)C(N)=O (stereo not given) -28.2%
NC(=S)N/N=C/c1coc2cc(Cl)ccc2c1=O -23.6%
COc1ccc2c(c1)C(C)=CC(C)(C)N2C(=O)Nc1ccccc1 -22.9%
COc1cc(NC(=S)N2CCCC(C)C2)c(OC)cc1Cl (stereo not given) -0.38%
Cc1ccc(-c2noc(CC(c3ccccc3)c3ccccc3)n2)cc1 -39.5%
COc1cc(/C=C2/C(=O)NN(c3cccc(Cl)c3)C2=O)cc(Br)c1O 12.9%
NC(=O)C1CCN(C(=O)/C(=C/c2ccco2)NC(=O)c2ccccc2)CC1 -45.2%
COc1ccc(N/C=C(\C2OC(=O)c3ccccc32)[N+](=O)[O-])cc1 (stereo not given) -36.7%
O=C(NNC(=O)c1ccco1)Nc1ccccc1 17.1%
O=C(Oc1ccc(Br)cc1C(=S)N1CCOCC1)c1cccc([N+](=O)[O-])c1 -27.5%
CCN1/C(=C/C(=S)Nc2ccccc2)Sc2ccccc21 0.1%
O=C(CC(n1cncn1)C(Cl)(Cl)Cl)c1ccc([N+](=O)[O-])cc1 (stereo not given) -9.53%
COc1cc(/C=N\Nc2ccc([N+](=O)[O-])cn2)ccc1OCC(=O)O -18%
Cc1ccc(NC(=O)c2c(NC(=O)CCC(=O)O)sc3c2CCCCC3)cc1 -30.8%
COc1c(O)ccc2c1CN1CCc3cc4c(cc3C1C2)OCO4 (stereo not given) 9.45%
CC(C)(C)NC(=O)C(c1ccncc1)N(C(=O)CNC(=O)c1ccco1)c1ccc2c(c1)OCO2 (stereo not given) -44.5%
CNC(=S)NNC(=O)c1ccc(N(C)C)cc1 12.2%
Cc1ccc(S(=O)(=O)N/N=C\c2cc3c(cc2[N+](=O)[O-])OCO3)cc1 -7.72%
NC(=O)c1c(NC(=O)CSc2nnc(-c3ccco3)n2N)sc2c1CCCC2 -70.9%
O=C(O)c1cccc(NC(=S)N/N=C/c2c[nH]c3ccccc23)c1 3.61%

inhibition, active:
O=C(CO/N=C/c1ccccc1O)NNC(=O)c1ccccc1Cl 42.3%
Cc1cc(C)nc(Nc2ncn[nH]2)n1 71.7%
Cc1csc(NC(=O)NC2(C(F)(F)F)Oc3ccccc3O2)n1 68.6%
COc1cc(Br)cc(/C=N/c2ncn[nH]2)c1O 62.9%
O=C(CSc1ncn[nH]1)Nc1nc(-c2cccc([N+](=O)[O-])c2)cs1 36.5%
Cn1c(SCC(=O)N/N=C/c2ccc(O)c(O)c2)nc2ccccc21 50.9%
Cc1nc2nc[nH]n2c(=O)c1C/C=C/c1ccccc1 50.7%
O=C(Nc1cccc([N+](=O)[O-])c1)Nn1cnnc1 64.6%
CC(C)(C)C(=O)OCc1nc(-c2ccc(O)c(O)c2)cs1 53.5%
Oc1ccc(-c2csc(Nc3cccnc3)n2)cc1 56.6%
COc1ccc(OC)c(Nc2nc(-c3ccc(O)c(O)c3)cs2)c1 42.4%
CCOC(=O)NNc1cc(C(F)(F)F)ccn1 28.2%
COc1ccc(OCc2nnc3n2N=C(c2ccccc2)C(CC(=O)O)S3)cc1 (stereo not given) 40.8%
CC(C)C1N=C2c3ccccc3N=C(SCC(=O)c3ccc(O)c(O)c3)N2C1=O (stereo not given) 39%
Oc1ccc(/C=N/NC2=NCCCCC2)c(O)c1 41.8%
Cc1ccc2nc(-c3cccc(Br)c3)cc(C(=O)Nn3cnnc3)c2c1 63.4%
Cc1nnc(SCC(=O)Nn2cnnc2)s1 29.1%
Cc1ccnc(-n2sc3ccccc3c2=O)n1 28.8%
O=C(CN1CCN(S(=O)(=O)c2cc(Cl)ccc2Cl)CC1)c1ccc(O)c(O)c1 31.5%
